Measurements as given in ChEMBL document CHEMBL3758120, “Synthesis and Mechanism Studies of 1,3-Benzoazolyl Substituted Pyrrolo[2,3-b]pyrazine Derivatives as Nonintercalative Topoisomerase II Catalytic Inhibitors” (J Med Chem, 2016).
Activity calls are given as the source filed them. The rule behind the calls is not given here.

How the values were obtained:
HL-60 [1] = test: Induction of apoptosis in human HL60 cells assessed as early apoptotic cells at 0.5 uM after 24 hrs by annexin V-FITC/propidium iodide staining-based flow cytometric analysis (reference value: 0.5%); assay type: functional
Summary of the method: (§1)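 HL-60 cells at 5.0 × 10^5 cells/ml treated for 12 h (0.5–2 μM) or 24 h (0.25–1 μM), washed twice in cold PBS, resuspended in binding buffer, stained with annexin V-FITC and propidium iodide for 15 min in the dark, analysed by flow cytometry within 1 h; quadrants define live, early and late apoptotic cells. Three repeats.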

HL-60 [2] = test: Induction of apoptosis in human HL60 cells assessed as late apoptotic cells at 0.25 uM after 24 hrs by annexin V-FITC/propidium iodide staining-based flow cytometric analysis (reference value: 1.64%); assay type: functional; summary of the method: as §1
HL-60 [3] = test: Induction of apoptosis in human HL60 cells assessed as viable cells at 2 uM after 12 hrs by annexin V-FITC/propidium iodide staining-based flow cytometric analysis (reference value: 99.12 to 99.33%); assay type: functional; settings: HL-60, 12 h, read-out: Activity; summary of the method: as §1
HL-60 [4] = test: Induction of apoptosis in human HL60 cells assessed as dead cells at 0.5 uM after 12 hrs by annexin V-FITC/propidium iodide staining-based flow cytometric analysis (reference value: 0.12 to 0.15%); assay type: functional
Raji = test: Antiproliferative activity against human Raji cells after 48 hrs by MTT assay; assay type: functional, cell-based
Summary of the method: (§2)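 Cells seeded at 5000 per well and left overnight, then exposed to increasing concentrations (0-50 μM) for 48 h. […] HL-60/MX2 is a mitoxantrone-selected HL-60 derivative with reduced Topo IIα/β.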

HL-60 [5] = test: Induction of apoptosis in human HL60 cells assessed as viable cells at 1 uM after 12 hrs by annexin V-FITC/propidium iodide staining-based flow cytometric analysis (reference value: 99.12 to 99.33%); assay type: functional; settings: HL-60, 12 h, read-out: Activity; summary of the method: as §1
HL-60 [6] = test: Induction of apoptosis in human HL60 cells assessed as early apoptotic cells at 1 uM after 24 hrs by annexin V-FITC/propidium iodide staining-based flow cytometric analysis (reference value: 0.5%); assay type: functional; summary of the method: as §1
HL-60 [7] = test: Induction of apoptosis in human HL60 cells assessed as late apoptotic cells at 0.5 uM after 12 hrs by annexin V-FITC/propidium iodide staining-based flow cytometric analysis (reference value: 0.17 to 0.18%); assay type: functional; summary of the method: as §1
HL-60 [8] = test: Induction of apoptosis in human HL60 cells assessed as late apoptotic cells at 0.5 uM after 24 hrs by annexin V-FITC/propidium iodide staining-based flow cytometric analysis (reference value: 1.64%); assay type: functional; summary of the method: as §1
HL-60 [9] = test: Induction of apoptosis in human HL60 cells assessed as viable cells at 1 uM after 24 hrs by annexin V-FITC/propidium iodide staining-based flow cytometric analysis (reference value: 97.75%); assay type: functional; settings: HL-60, 24 h, read-out: Activity; summary of the method: as §1
HL-60 [10] = test: Induction of apoptosis in human HL60 cells assessed as dead cells at 0.5 uM after 24 hrs by annexin V-FITC/propidium iodide staining-based flow cytometric analysis (reference value: 0.12%); assay type: functional
HL-60 [11] = test: Resistance index, ratio of IC50 for human HL60/MX2 cells to IC50 for HL60 cells; assay type: functional
Summary of the method: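 Resistance index calculated as MTT-derived IC50 (48 h exposure, 0-50 μM, A570 readout) in HL-60/MX2 divided by IC50 in parental HL-60.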

HL-60 [12] = test: Induction of apoptosis in human HL60 cells assessed as late apoptotic cells at 1 uM after 12 hrs by annexin V-FITC/propidium iodide staining-based flow cytometric analysis (reference value: 0.17 to 0.18%); assay type: functional; summary of the method: as §1
[13] = Antiproliferative activity against human HL60/MX2 cells after 48 hrs by MTT assay; assay type: functional, cell-based; settings: HL60/MX2, 48 h; summary of the method: as §2
HL-60 [14] = test: Induction of apoptosis in human HL60 cells assessed as early apoptotic cells at 0.25 uM after 24 hrs by annexin V-FITC/propidium iodide staining-based flow cytometric analysis (reference value: 0.5%); assay type: functional; summary of the method: as §1
K562 = test: Antiproliferative activity against human K562 cells after 48 hrs by MTT assay; assay type: functional, cell-based; settings: K562, 48 h; summary of the method: as §2
[15] = target: DNA topoisomerase 2-alpha (Homo sapiens, UniProt P11388); test: Inhibition of purified human topoisomerase 2 catalytic activity using supercoiled pBR322 DNA as substrate assessed as inhibition of etoposide-induced linear DNA formation at 20 uM pre-incubated before etoposide addition by agarose gel electrophoresis
Summary of the method: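 Human Topo II (6 units) with 0.1 μg supercoiled pBR322 in 50 mM Tris-HCl pH 8.0, 150 mM NaCl, 10 mM MgCl2, 2 mM ATP, 0.5 mM DTT, 30 μg/ml BSA; compounds at 20 μM, etoposide 100 μM. After 6 min at 37 °C, complexes trapped with SDS then EDTA, proteinase K 30 min at 45 °C, heated 72 °C 2 min, run on 1% agarose; linear DNA scored. Antagonism tested by compound pretreatment before etoposide.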

[16] = target: T1, DNA topoisomerase 1 (Homo sapiens) (UniProt P11387); test: Inhibition of recombinant human topoisomerase 1 assessed as interacaltion of pBR322 DNA at 50 uM pre-incubated with DNA followed by incubation with enzyme for 30 mins by agarose gel electrophoresis
T1 sequence (whole entry): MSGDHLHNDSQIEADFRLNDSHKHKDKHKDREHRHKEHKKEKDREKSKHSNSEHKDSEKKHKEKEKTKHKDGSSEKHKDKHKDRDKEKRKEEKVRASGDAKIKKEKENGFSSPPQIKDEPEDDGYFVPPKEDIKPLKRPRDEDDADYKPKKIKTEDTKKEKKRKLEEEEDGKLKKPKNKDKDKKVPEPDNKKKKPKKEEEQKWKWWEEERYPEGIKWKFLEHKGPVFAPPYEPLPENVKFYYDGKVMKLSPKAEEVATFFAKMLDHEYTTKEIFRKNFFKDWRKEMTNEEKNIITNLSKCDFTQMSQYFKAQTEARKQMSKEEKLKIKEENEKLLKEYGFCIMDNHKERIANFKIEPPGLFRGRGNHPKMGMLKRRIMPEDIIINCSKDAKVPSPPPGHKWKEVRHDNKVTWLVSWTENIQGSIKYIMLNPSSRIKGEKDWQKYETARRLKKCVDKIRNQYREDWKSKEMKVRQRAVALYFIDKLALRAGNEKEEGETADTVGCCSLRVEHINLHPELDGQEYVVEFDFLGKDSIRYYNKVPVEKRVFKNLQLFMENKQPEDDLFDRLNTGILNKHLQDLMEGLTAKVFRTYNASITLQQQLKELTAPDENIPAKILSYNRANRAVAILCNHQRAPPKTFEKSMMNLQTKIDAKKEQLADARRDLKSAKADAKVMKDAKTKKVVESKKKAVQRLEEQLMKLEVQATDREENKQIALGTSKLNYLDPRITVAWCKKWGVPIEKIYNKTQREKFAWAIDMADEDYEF
Summary of the method: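 Supercoiled pBR322 first relaxed with Topo I in 50 mM Tris-HCl pH 7.5, 50 mM KCl, 10 mM MgCl2, 0.5 mM DTT, 0.1 mM EDTA, 30 μg/ml BSA. 0.1 μg relaxed DNA preincubated with compound 10 min at room temperature, then Topo I (1 unit) added for 30 min at 37 °C; phenol-chloroform extracted, SDS/EDTA stop, 1% agarose 1 h at 90 V; ethidium bromide as intercalator reference.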

Chain of DNA topoisomerase 2-alpha (P11388 whole entry): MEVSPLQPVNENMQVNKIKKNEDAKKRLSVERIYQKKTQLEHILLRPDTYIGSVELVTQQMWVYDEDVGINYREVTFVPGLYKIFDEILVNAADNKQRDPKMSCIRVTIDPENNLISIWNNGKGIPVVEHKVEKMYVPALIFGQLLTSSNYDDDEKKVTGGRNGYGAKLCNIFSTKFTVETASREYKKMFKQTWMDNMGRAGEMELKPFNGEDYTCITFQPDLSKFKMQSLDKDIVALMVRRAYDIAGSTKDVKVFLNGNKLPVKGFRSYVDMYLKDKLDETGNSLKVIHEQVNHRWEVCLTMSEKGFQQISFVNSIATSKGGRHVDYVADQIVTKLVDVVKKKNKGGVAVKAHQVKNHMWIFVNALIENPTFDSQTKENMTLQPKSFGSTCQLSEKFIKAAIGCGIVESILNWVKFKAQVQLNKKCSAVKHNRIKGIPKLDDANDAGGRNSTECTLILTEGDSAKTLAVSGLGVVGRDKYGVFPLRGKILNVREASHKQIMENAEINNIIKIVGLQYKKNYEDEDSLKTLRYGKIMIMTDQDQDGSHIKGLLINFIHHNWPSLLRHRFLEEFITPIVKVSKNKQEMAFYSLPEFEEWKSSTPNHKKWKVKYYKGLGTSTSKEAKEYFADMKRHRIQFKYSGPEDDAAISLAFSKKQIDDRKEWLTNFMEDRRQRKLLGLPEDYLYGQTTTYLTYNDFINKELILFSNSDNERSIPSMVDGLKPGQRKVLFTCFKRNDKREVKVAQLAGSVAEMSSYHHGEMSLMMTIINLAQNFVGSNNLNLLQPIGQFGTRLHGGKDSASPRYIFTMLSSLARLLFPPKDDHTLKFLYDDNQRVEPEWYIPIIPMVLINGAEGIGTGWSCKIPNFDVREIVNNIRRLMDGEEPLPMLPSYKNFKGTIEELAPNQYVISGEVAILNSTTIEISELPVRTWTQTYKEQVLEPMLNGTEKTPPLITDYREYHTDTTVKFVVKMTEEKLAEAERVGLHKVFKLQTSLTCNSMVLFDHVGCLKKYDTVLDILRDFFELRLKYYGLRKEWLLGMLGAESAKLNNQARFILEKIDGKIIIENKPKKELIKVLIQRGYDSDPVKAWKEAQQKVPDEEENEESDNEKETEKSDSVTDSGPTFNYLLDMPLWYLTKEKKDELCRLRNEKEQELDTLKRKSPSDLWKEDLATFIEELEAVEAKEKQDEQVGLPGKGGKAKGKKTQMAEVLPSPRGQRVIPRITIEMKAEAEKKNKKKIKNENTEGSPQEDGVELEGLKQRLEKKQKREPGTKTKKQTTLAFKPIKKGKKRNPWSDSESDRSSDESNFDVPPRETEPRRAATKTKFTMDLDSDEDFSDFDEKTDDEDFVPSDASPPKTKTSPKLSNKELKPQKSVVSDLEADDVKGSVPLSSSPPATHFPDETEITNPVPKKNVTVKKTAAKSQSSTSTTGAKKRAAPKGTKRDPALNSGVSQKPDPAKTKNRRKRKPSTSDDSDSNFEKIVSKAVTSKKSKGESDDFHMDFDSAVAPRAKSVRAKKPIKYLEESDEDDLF

Compound: CN(C)CCCCn1c(N)c(-c2nc3ccccc3[nH]2)c2nc(C#N)c(C#N)nc21
- Activity (HL-60 [1]): 4.45%
- Activity (HL-60 [2]): 0.42%
- viability at 2 µM (HL-60 [3]): 28.1%
- Activity (HL-60 [4]): 0.05%
- IC50 (Raji): 2560 nM
- viability at 1 µM (HL-60 [5]): 98.7%
- Activity (HL-60 [6]): 0.53%
- Activity (HL-60 [7]): 0.21%
- Activity (HL-60 [8]): 79.38%
- viability at 1 µM (HL-60 [9]): 0.65%
- Activity (HL-60 [10]): 2.28%
- Ratio IC50 (HL-60 [11]): 4.1
- Activity (HL-60 [12]): 0.39%
- IC50 [13]: 1780 nM
- Activity (HL-60 [14]): 0.54%
- IC50 (K562): 1430 nM
- inhibition [15]: Active
- inhibition [16]: inactive

Compound: CCN(CC)CCCCn1c(N)c(-c2nc3ccccc3[nH]2)c2nc(C#N)c(C#N)nc21
- Activity (HL-60 [1]): 3.24%
- Activity (HL-60 [2]): 0.41%
- viability at 2 µM (HL-60 [3]): 45.3%
- Activity (HL-60 [4]): 0.1%
- IC50 (Raji): 2640 nM
- viability at 1 µM (HL-60 [5]): 97.2%
- Activity (HL-60 [6]): 9.38%
- Activity (HL-60 [7]): 0.21%
- Activity (HL-60 [8]): 17.65%
- viability at 1 µM (HL-60 [9]): 32.9%
- Activity (HL-60 [10]): 0.43%
- Ratio IC50 (HL-60 [11]): 3.3
- Activity (HL-60 [12]): 1.19%
- IC50 [13]: 1550 nM
- Activity (HL-60 [14]): 0.35%
- IC50 (K562): 1440 nM
- inhibition [15]: Active
- inhibition [16]: inactive
